{"source": "ChEMBL document CHEMBL3871264", "about": "“Design of a novel thiophene inhibitor of 15-lipoxygenase-1 with both anti-inflammatory and neuroprotective properties” (Eur J Med Chem, 2016)", "molecules": {"B1": {"name": "Polyunsaturated fatty acid lipoxygenase ALOX15 (Homo sapiens), P16050 (protein)", "chain": "MGLYRIRVSTGASLYAGSNNQVQLWLVGQHGEAALGKRLWPARGKETELKVEVPEYLGPLLFVKLRKRHLLKDDAWFCNWISVQGPGAGDEVRFPCYRWVEGNGVLSLPEGTGRTVGEDPQGLFQKHREEELEERRKLYRWGNWKDGLILNMAGAKLYDLPVDERFLEDKRVDFEVSLAKGLADLAIKDSLNVLTCWKDLDDFNRIFWCGQSKLAERVRDSWKEDALFGYQFLNGANPVVLRRSAHLPARLVFPPGMEELQAQLEKELEGGTLFEADFSLLDGIKANVILCSQQHLAAPLVMLKLQPDGKLLPMVIQLQLPRTGSPPPPLFLPTDPPMAWLLAKCWVRSSDFQLHELQSHLLRGHLMAEVIVVATMRCLPSIHPIFKLIIPHLRYTLEINVRARTGLVSDMGIFDQIMSTGGGGHVQLLKQAGAFLTYSSFCPPDDLADRGLLGVKSSFYAQDALRLWEIIYRYVEGIVSLHYKTDVAVKDDPELQTWCREITEIGLQGAQDRGFPVSLQARDQVCHFVTMCIFTCTGQHASVHLGQLDWYSWVPNAPCTMRLPPPTTKDATLETVMATLPNFHQASLQMSITWQLGRRQPVMVAVGQHEEEYFSGPEPKAVLKKFREELAALDKEIEIRNAKLDMPYEYLRPSVVENSVAI"}}, "note": "Active and inactive are the calls of the source. The rule behind the calls is not given here."}
{"target": "T1, Polyunsaturated fatty acid lipoxygenase ALOX15 (Homo sapiens, UniProt P16050)", "T1 sequence (P16050 whole entry)": "B1 chain", "test": "Inhibition of human 15-LOX-1 assessed as reduction in conversion of linoleic acid to 13(S)-HpODE incubated for 10 mins followed by linoleic acid addition by UV-absorbance analysis", "settings": "not given", "units": {"IC50": "µM"}}
{"molecule": "CCCCNC(=O)c1cc(Cc2ccccc2)sc1N", "IC50": "50 to 115"}
{"molecule": "CCCCN(CCCC)C(=O)c1cc(-c2ccccc2)sc1N", "IC50": "50 to 152"}
{"molecule": "CCCCNC(=O)c1c(N)sc(-c2ccccc2)c1CCCC", "IC50": "> 50"}
{"molecule": "CCCCNC(=O)c1cc(CCC)sc1N", "IC50": "50 to 65.4"}
{"molecule": "CCCCn1c(=O)[nH]c2sc(-c3ccccc3)cc2c1=O", "IC50": "50 to 67.3"}
{"molecule": "CCCCNC(=O)c1c(N)sc(-c2ccccc2)c1C", "IC50": "> 50"}
{"molecule": "Nc1sc(-c2ccccc2)cc1C(=O)NCCCCc1ccccc1", "IC50": "50 to 81.7"}
{"molecule": "CCCCNC(=O)c1cc(-c2ccc(Cl)cc2)sc1N", "IC50": "50 to 519"}
{"molecule": "CCCCNC(=O)c1cc(C)sc1N", "IC50": "50 to 354"}
{"molecule": "CCCCNC(=O)c1cc(CC)sc1N", "IC50": "50 to 65.3"}
{"molecule": "CCCCNC(=O)c1cc(-c2ccc(Br)cc2)sc1N", "IC50": "50 to 71.1"}
{"molecule": "CCCCNC(=O)c1c(N)sc(-c2ccc(Cl)cc2)c1CCCC", "IC50": "> 50"}
{"molecule": "CCCCCc1cc(C(=O)NCCCC)c(N)s1", "IC50": "50 to 61.4"}
{"target": "T2, Polyunsaturated fatty acid lipoxygenase ALOX15 (Mus musculus) (UniProt P39654)", "T2 sequence (whole entry)": "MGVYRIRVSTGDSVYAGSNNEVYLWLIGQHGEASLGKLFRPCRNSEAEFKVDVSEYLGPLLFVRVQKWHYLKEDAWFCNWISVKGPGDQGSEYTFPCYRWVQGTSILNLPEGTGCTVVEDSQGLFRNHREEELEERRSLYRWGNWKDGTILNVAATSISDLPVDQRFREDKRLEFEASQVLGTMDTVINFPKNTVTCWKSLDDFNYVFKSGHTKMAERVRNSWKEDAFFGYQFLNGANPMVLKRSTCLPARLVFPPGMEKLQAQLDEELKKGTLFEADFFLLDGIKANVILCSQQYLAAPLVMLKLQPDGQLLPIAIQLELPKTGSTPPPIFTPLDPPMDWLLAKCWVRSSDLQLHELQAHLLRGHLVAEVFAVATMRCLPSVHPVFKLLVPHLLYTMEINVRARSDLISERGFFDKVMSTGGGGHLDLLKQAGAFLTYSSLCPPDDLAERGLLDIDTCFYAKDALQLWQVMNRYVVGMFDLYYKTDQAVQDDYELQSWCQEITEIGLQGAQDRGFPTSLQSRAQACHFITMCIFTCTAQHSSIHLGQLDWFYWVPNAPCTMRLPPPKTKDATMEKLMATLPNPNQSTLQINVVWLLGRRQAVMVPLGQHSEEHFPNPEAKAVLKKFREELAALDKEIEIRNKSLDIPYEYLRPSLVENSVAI", "test": "Inhibition of 15-LOX-1 in mouse HT22 cells assessed as inhibition of glutamate-induced lipid peroxidation at 1 uM incubated for 14 to 16 hrs by BODIPY 581/591 C11 staining based FACS analysis", "assay_type": "cell-based", "settings": "HT-22", "outline": "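HT-22 cells were seeded at 5x10^4 per well and incubated overnight. They were then exposed to 4 mM glutamate in DMEM/10% FCS, with or without 10 µM test inhibitor or 1 µM PD146176, for 6-7 h or 14-16 h. Cells were stained with BODIPY 581/591 C11 at 2 µM final for 1 h at 37 °C. The red-to-green fluorescence shift was read by flow cytometry (488 nm excitation). At least 3 experiments were run, each in triplicate.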"}
{"molecule": "c1ccc2c(c1)SCc1c-2[nH]c2ccccc12", "inhibition": "Active"}
{"target": "T2, Polyunsaturated fatty acid lipoxygenase ALOX15 (Mus musculus)", "test": "Inhibition of 15-LOX-1 in mouse HT22 cells assessed as protection against glutamate-induced cell death by measuring increase in cell viability at 1 uM cotreated with glutamate measured for 16 to 20 hrs by MTT assay", "assay_type": "cell-based", "settings": "HT-22, in the assay text read “14 to 16 hrs” for “16 to 20 hrs”", "outline": "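HT-22 cells were seeded at 8x10^3 per well and incubated overnight. They were challenged with 4 mM glutamate in DMEM/10% FCS. Inhibitor was given either with glutamate (1-20 µM; PD146176 at 1 µM) or added at 5 or 10 µM 2, 4, 6 or 8 h after glutamate. After 14-16 h, MTT was added at 0.5 mg/mL for 1 h at 37 °C. Formazan was dissolved in DMSO and read at 570 nm minus 630 nm background, expressed relative to control. Three experiments were run with 6-8 replicates each.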"}
{"molecule": "c1ccc2c(c1)SCc1c-2[nH]c2ccccc12", "inhibition": "Active"}
{"target": "T2, Polyunsaturated fatty acid lipoxygenase ALOX15 (Mus musculus)", "test": "Inhibition of 15-LOX-1 in mouse HT22 cells assessed as protection against glutamate-induced cell impedance at 1 uM cotreated with glutamate up to 16 hrs by real time cell viability assay", "assay_type": "cell-based", "settings": "HT-22", "outline": "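HT-22 cells were seeded at 8x10^3 per well, incubated overnight, then given 4 mM glutamate. Inhibitor was either co-applied (1-20 µM; PD146176 at 1 µM) or added at 10 µM 2, 4, 6 or 8 h after glutamate. Impedance was recorded in real time for 16-20 h, with cell index normalized just before glutamate addition.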"}
{"molecule": "c1ccc2c(c1)SCc1c-2[nH]c2ccccc12", "inhibition": "Active"}
{"compound": "CCCCNC(=O)c1cc(-c2ccccc2)sc1N", "test": "Competitive inhibition of human 15-LOX-1 assessed as apparent Km at 5 uM by Lineweaver-Burk plot analysis (reference value: 9.1 +/- 3.4 microM)", "settings": "not given", "outline": "(§1)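 Purified enzyme activity was read as UV absorbance at 234 nm of the product formed from linoleic acid substrate, in 96-well format. Substrate-dependence runs were done with and without inhibitor. Apparent Km and Vmax were derived from Lineweaver-Burk plots.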", "units": {"Km": "µM"}}
{"molecule": "B1", "Km": 14.2}
{"compound": "CCCCNC(=O)c1cc(-c2ccccc2)sc1N", "test": "Competitive inhibition of human 15-LOX-1 assessed as apparent Km at 15 uM by Lineweaver-Burk plot analysis (reference value: 9.1 +/- 3.4 microM)", "settings": "not given", "outline": "as §1", "units": {"Km": "µM"}}
{"molecule": "B1", "Km": 38.2}
